Experimental data: ChEMBL document CHEMBL1122858, “N-(1,3,4,6,7,12b-hexahydro-2H-benzo[b]furo[2,3-a]quinolizin -2-yl)-N- methyl-2-hydroxyethane-sulfonamide: a potent and selective alpha 2-adrenoceptor antagonist” (J Med Chem, 1985)

Legend:
[1] = target: T1, Alpha-1A adrenergic receptor (Bos taurus, UniProt P18130); assay: Evaluated for its ability to displace [3H]prazosin from alpha-1-Adrenoceptor of calf cerebral cortex; type: tissue-based
T1 sequence (P18130 whole entry): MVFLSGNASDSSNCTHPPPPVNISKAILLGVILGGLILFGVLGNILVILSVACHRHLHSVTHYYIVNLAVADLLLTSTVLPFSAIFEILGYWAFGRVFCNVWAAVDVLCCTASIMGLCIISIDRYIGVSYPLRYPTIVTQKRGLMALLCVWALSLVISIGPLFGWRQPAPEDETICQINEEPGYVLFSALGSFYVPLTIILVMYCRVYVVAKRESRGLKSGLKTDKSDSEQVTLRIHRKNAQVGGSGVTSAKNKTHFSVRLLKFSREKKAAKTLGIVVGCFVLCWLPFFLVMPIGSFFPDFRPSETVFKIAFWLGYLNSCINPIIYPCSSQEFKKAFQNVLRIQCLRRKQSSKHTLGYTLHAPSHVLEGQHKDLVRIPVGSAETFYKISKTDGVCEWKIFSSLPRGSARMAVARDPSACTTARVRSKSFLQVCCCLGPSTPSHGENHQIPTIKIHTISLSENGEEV

[2] = target: T2, Alpha-2A adrenergic receptor (Bos taurus, UniProt Q28838); assay: Evaluated for its ability to displace [3H]clonidine from alpha-2 adrenergic receptor of calf cerebral cortex; type: tissue-based
T2 sequence (Q28838 whole entry): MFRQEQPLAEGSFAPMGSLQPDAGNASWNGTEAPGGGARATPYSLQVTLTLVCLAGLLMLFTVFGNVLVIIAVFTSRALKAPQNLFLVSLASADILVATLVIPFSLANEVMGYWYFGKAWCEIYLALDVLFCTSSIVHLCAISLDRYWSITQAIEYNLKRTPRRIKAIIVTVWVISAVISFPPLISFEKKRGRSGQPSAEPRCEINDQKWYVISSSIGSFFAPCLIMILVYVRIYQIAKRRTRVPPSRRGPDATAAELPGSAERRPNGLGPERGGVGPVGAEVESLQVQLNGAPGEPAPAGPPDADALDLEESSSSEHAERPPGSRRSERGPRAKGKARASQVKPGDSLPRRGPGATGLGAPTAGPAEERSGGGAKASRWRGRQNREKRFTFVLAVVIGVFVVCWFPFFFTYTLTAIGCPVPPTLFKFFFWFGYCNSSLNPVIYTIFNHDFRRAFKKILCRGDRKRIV

[3] = target: T3, Adrenergic receptor alpha-2 (Rattus norvegicus, UniProt P22086+P19328+P22909); assay: Evaluated for its ability to displace [3H]rauwolscine from alpha-2 adrenergic receptor of rat cerebral cortex; type: tissue-based
T3 sequence (P22086 whole entry): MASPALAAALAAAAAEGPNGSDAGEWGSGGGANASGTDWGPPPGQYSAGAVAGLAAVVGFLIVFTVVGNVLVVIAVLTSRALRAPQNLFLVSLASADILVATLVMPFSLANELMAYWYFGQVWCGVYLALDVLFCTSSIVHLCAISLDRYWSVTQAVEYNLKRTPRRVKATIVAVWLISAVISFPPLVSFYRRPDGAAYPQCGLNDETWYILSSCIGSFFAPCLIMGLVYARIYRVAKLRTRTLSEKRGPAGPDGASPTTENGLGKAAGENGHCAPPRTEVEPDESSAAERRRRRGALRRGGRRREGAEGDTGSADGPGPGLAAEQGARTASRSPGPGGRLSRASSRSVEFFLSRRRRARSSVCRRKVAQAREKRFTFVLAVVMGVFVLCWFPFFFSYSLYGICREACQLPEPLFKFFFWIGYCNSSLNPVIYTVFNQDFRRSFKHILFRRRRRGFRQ
T3 sequence (P19328 whole entry): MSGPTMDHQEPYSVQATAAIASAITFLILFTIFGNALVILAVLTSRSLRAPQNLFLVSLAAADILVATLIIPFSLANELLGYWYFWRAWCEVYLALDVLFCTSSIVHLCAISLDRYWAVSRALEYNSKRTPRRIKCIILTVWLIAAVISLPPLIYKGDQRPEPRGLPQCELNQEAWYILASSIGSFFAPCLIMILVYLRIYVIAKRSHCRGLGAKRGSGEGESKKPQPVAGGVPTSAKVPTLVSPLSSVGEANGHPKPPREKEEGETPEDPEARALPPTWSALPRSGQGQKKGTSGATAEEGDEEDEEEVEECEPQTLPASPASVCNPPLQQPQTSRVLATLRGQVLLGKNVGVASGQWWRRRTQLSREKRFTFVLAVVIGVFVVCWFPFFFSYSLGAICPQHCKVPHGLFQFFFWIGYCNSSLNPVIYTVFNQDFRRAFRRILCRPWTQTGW
T3 sequence (P22909 whole entry): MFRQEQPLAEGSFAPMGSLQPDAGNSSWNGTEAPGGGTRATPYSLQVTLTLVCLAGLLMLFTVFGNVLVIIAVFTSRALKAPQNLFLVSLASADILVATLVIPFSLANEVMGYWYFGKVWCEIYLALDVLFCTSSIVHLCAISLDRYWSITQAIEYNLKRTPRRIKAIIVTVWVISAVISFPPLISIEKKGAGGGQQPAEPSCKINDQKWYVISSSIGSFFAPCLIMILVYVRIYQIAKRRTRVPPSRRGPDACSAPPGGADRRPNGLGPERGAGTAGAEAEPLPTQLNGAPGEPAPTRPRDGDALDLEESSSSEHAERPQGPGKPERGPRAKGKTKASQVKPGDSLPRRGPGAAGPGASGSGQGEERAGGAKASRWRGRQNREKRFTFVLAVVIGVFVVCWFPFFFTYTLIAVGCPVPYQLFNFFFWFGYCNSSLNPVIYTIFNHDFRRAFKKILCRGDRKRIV

[4] = system: Rattus norvegicus; assay: Tested for reversal of clonidine-induced mydriasis in the rat administered intravenously; type: functional; settings: iv
How it was run: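 In rats, clonidine-induced mydriasis from activation of central postsynaptic α2-adrenoceptors is established first. Test agents are then scored for reversing it, as a read-out of blood-brain barrier penetration and central α2 antagonism.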

[5] = organism: Rattus norvegicus; assay: Tested for antagonism of clonidine in the field-stimulated rat vas deferens.; type: functional; settings: read-out: pA2 (converted)
How it was run: (§1)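 Isolated, field-stimulated rat vas deferens. Clonidine probes presynaptic α2-adrenoceptors and methoxamine probes postsynaptic α1-adrenoceptors. pA2 and slope come from Schild plots using at least three antagonist concentrations and four tissues per concentration. Values are means ± SD.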

[6] = organism: Rattus norvegicus; assay: Tested for antagonism of methoxamine in the field-stimulated rat vas deferens.; type: functional; settings: read-out: pA2 (converted); how it was run: as §1

Ki [1]	Ki [2]	Ki [3]	Structure (SMILES)	ED50 [4]	Kb [5]	Kb [6]
8000 nM	100 nM	190 nM	CN([C@H]1CCN2CCc3c(oc4ccccc34)[C@H]2C1)S(=O)(=O)CCO	5.41 mg/kg	39.8 nM	2510 nM
210 nM	1.36 nM	1.6 nM	CN(C1CCN2CCc3c(oc4ccccc34)C2C1)S(=O)(=O)CCO (stereo unspecified)	0.0435 mg/kg	1.7 nM	102 nM
110 nM	0.77 nM	1.1 nM	CN([C@@H]1CCN2CCc3c(oc4ccccc34)[C@@H]2C1)S(=O)(=O)CCO	0.0346 mg/kg	0.794 nM	34.7 nM
–	–	–	COC(=O)[C@@H]1[C@H]2C[C@H]3c4[nH]c5ccccc5c4CCN3C[C@@H]2CC[C@@H]1O [YOHIMBINE]	1.04 mg/kg	22.4 nM	302 nM
